# Data from PMC3243070 (European Journal of Medicinal Chemistry, 2011).
# How the values were obtained:
# kidney FAR = conditions: cited from earlier work
# [1] = target: T1, bovine folate binding protein (FBP) (Bos taurus, UniProt P02702); conditions: SPR, earlier study; cited from earlier work
# [2] = target: T1, bovine folate binding protein (FBP)
# Outline: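 Bovine milk FBP amide-coupled to a CM5 chip (9.5 ng/mm2). Ligands injected in HBS-EP at 30 µL/min (monovalent) or 50 µL/min (dendrimer conjugates). Chip regenerated with 10 mM glycine-HCl pH 2.5. Reference channel subtracted. kon and koff from Langmuir fits, with mass-transport effects checked. KD = koff/kon, averaged over ≥3 measurement sets per concentration with χ2 < 5.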
# T1 sequence (P02702 20-241): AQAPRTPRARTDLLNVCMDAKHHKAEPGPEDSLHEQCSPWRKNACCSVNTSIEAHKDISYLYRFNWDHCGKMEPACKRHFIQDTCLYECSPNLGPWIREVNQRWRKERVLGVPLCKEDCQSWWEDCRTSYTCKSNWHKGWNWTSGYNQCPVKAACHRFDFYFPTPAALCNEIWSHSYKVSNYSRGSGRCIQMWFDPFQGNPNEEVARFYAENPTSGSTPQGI
Compound,Kd (kidney FAR) [nM],Kd [1] [nM],koff [2] [s⁻¹],kon [2] [M⁻¹ s⁻¹],affinity lower than that of FA ([2]; from the SPR KD values)
"Nc1nc2ncc(CNc3ccc(C(=O)N[C@@H](CCC(=O)O)C(=O)O)cc3)nc2c(=O)[nH]1 [FA, folic acid]",~1,5000,0.012,1100,
"CN(Cc1cnc2nc(N)nc(N)c2n1)c1ccc(C(=O)N[C@@H](CCC(=O)O)C(=O)O)cc1 [MTX, methotrexate]",20 to 100,,,,≈ 2 fold
